The target in assay [1] is Sodium-dependent dopamine transporter (Rattus norvegicus, UniProt P23977). The assay can be described thus: Binding affinity for dopamine transporter. The procedure, abridged: (§1)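 [125I]RTI-55 competition binding. Drugs and blockers in 55.2 mM sodium phosphate buffer pH 7.4 with 1 mg/mL BSA. Radioligand in the same buffer with chymostatin, leupeptin, EDTA and EGTA. Triplicate incubation for 18–24 h at 4 °C to equilibrium. Filtered over GF/B filters presoaked in 2% polyethylenimine, washed with ice-cold Tris-HCl/NaCl pH 7.4. Ki derived.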
Chain of Sodium-dependent dopamine transporter (P23977 whole entry): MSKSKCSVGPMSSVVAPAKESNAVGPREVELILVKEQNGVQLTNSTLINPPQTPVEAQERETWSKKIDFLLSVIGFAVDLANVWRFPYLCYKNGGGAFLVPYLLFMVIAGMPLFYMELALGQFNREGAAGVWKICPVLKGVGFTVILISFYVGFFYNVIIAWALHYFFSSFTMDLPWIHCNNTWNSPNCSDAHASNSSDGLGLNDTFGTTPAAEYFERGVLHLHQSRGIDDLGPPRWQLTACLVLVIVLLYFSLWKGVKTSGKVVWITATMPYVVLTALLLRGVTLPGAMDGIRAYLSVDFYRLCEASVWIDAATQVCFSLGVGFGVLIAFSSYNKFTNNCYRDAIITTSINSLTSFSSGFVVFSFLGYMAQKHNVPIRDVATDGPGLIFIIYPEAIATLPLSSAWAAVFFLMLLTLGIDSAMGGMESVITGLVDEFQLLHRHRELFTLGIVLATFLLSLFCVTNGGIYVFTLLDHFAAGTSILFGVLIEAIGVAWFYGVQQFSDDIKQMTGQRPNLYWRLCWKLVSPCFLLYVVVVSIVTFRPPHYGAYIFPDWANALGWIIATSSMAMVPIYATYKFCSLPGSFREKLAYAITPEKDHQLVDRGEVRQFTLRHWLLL

The target in assay [2] is Sodium-dependent serotonin transporter (Rattus norvegicus, UniProt P31652). The assay can be described thus: Binding affinity for serotonin transporter. Summed up: as §1
Chain of Sodium-dependent serotonin transporter (P31652 whole entry): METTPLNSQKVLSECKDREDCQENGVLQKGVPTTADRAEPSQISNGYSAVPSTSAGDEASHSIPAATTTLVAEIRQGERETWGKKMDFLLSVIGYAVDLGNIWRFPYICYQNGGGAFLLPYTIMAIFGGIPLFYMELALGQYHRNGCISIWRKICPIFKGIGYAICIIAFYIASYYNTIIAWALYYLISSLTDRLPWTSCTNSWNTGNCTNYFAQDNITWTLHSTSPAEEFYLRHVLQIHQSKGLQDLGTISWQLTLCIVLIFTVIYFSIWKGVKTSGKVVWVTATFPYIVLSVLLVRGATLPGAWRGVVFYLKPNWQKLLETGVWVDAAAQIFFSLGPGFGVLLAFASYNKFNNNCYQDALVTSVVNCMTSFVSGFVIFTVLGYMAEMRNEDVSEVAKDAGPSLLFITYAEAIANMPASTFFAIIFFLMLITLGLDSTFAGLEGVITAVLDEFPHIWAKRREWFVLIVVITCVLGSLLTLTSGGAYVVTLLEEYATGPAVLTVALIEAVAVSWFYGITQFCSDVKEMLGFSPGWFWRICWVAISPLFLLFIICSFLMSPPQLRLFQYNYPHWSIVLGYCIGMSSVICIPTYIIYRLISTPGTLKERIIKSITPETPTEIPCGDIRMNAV
In assay [3] the target is Monoamine transporters; serotonin & dopamine (Rattus norvegicus) (UniProt P31652+P23977). The assay can be described thus: Selectivity ratio for serotonin transporter to dopamine transporter. The format is protein assay.
Chain of Monoamine transporters; serotonin & dopamine (Rattus norvegicus) (P23977 whole entry, looked up): as the sequence (P23977 whole entry) above
Chain of Monoamine transporters; serotonin & dopamine (Rattus norvegicus) (P31652 whole entry, looked up): as the sequence (P31652 whole entry) above
Assay [4] has as its system Rattus norvegicus. The assay can be described thus: Dopamine (DA) reuptake inhibition properties of in vivo extracellular dopamine (ECDA) levels in rat nucleus accumbens microdialysis assay, at […]. The class given is functional. The procedure, abridged:
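Male Sprague–Dawley rats (300–450 g), conscious and freely moving, with jugular catheters and nucleus accumbens probes (2 mm exchange surface). Single iv doses (as salt) of drug or saline vehicle given after three baseline samples. Dialysate taken every 20 min for 2 h, DA by microbore HPLC-EC. Values are pg/5 µL, mean ± SEM, n = 4–5 rats/group. Repeated-measures ANOVA.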

For orientation: Ki means the dissociation constant of the complex between target and ligand, obtained from inhibition or displacement.

Structures are written as SMILES.

Regarding `O[C@H](Cc1ccccc1)CN1CCN(CCOC(c2ccccc2)c2ccccc2)CC1`, the figures for the Ki in assay [1] and in assay [2] were 25 nM and 1800 nM, respectively. In addition, in assay [3], the Ratio was 72.

As for `O[C@H](Cc1ccccc1)CN1CCN(CCOC(c2ccc(F)cc2)c2ccc(F)cc2)CC1`, in assay [4], the DA level is on record as 1.73 pg 5ul-1. Also, the Ki in assay [1] amounted to 12 nM; in assay [2] it was 160 nM. For the same compound, the Ratio in assay [3] amounted to 13.

For the compound `O[C@@H](CN1CCN(CCOC(c2ccccc2)c2ccccc2)CC1)c1ccccc1`, the Ki is 170 nM in assay [1] and 330 nM in assay [2]. Moreover, the Ratio in assay [3] worked out at 2.

As for `O[C@H](CN1CCN(CCOC(c2ccc(F)cc2)c2ccc(F)cc2)CC1)c1ccccc1`, the Ki in assay [1] was found to be 11 nM; in assay [2], 77 nM. Further, the Ratio in assay [3] amounted to 7.

`OC(Cc1ccccc1)CN1CCN(CCOC(c2ccc(F)cc2)c2ccc(F)cc2)CC1` (racemic): the Ki in assay [1] was found to be 2.3 nM; in assay [2] it was 120 nM. In assay [3], the Ratio was determined as 52.

As for `OCC(c1ccccc1)N1CCN(CCOC(c2ccccc2)c2ccccc2)CC1` (racemic), the Ki was 120 nM in assay [1] and 3800 nM in assay [2]. In addition, the Ratio in assay [3] turned out to be 32.

`O[C@@H](Cc1ccccc1)CN1CCN(CCOC(c2ccc(F)cc2)c2ccc(F)cc2)CC1` returned a DA level in assay [4] of 1.73 pg 5ul-1. In addition, the figures for the Ki in assay [1] and in assay [2] were 0.75 nM and 230 nM, respectively. Besides, the Ratio in assay [3] stood at 307.

Regarding `O[C@H](CN1CCN(CCOC(c2ccccc2)c2ccccc2)CC1)c1ccccc1`, the values for the inhibition constant (Ki) in assay [1] and in assay [2] were 30 nM and 1400 nM, respectively. In assay [3], the Ratio amounted to 47.

`O[C@@H](Cc1ccccc1)CN1CCN(CCOC(c2ccccc2)c2ccccc2)CC1`: the Ki in assay [1] is 2.3 nM; in assay [2] it was 2160 nM. Moreover, in assay [3], the Ratio is 939.

For the compound `O[C@@H](CN1CCN(CCOC(c2ccc(F)cc2)c2ccc(F)cc2)CC1)c1ccccc1`, the Ki in assay [1] amounted to 26 nM; in assay [2], 13 nM. In addition, the Ratio in assay [3] came out at 0.5.

As for `OCC(c1ccccc1)N1CCN(CCOC(c2ccc(F)cc2)c2ccc(F)cc2)CC1` (racemic), the Ki in assay [1] worked out at 48 nM; in assay [2] it was 2500 nM. Moreover, the Ratio in assay [3] was 52.

`Fc1ccc(C(OCCN2CCN(CCc3ccccc3)CC2)c2ccc(F)cc2)cc1`: the Ki in assay [1] was 8 nM; in assay [2], 36 nM. In addition, the Ratio in assay [3] turned out to be 5.
